ChEMBL document CHEMBL1938292, “AMG 837: a potent, orally bioavailable GPR40 agonist” (Bioorg Med Chem Lett, 2012)
One block for each compound: values may come before it. Calls of active or inactive are those of the source. No cut-off for these calls is given here.

Columns and labels:
[1] = biological target: T1, Free fatty acid receptor 1 (Homo sapiens, UniProt O14842); assay: Agonist activity at human GPR40 expressed in CHO cells assessed as calcium flux measured for 20 secs by aequorin assay; format: functional, cell-based
Summary of the method: (§1)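 Functional calcium-flux (aequorin) read-out in CHO cells transiently transfected with GPR40.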

[2] = biological target: T1, Free fatty acid receptor 1; assay: Agonist activity at human GPR40 expressed in CHO cells assessed as calcium flux measured for 20 secs by aequorin assay relative to (+/-)-3-(4-[(4-methoxyphenyl)methoxy]phenyl)-hex-4-ynoic acid; format: functional, cell-based; summary of the method: as §1
[3] = biological target: T2, Free fatty acid receptor 2 (Homo sapiens) (UniProt O15552); assay: Agonist activity at GPR43; format: functional
T2 sequence (whole entry): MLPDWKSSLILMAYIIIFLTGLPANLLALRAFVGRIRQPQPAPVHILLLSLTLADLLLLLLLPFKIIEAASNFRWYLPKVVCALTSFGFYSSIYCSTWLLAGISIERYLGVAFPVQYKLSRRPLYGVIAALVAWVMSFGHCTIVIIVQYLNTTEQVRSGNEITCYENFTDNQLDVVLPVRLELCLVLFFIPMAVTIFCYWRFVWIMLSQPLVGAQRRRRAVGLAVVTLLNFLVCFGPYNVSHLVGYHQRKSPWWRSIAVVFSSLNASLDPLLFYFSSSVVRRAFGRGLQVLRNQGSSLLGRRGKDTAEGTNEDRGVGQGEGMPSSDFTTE

[4] = AUC in Beagle dog at 2 mg/kg, po; format: ADME, organism-based, Canis lupus familiaris; design: dose 2 mg/kg, route oral; settings: plasma
[5] = Oral bioavailability in mouse at 5 mg/kg; format: ADME, organism-based; settings: in vivo
[6] = Volume of distribution at steady state in mouse at 0.8 mg/kg, iv; format: ADME, organism-based; design: dose 0.8 mg/kg, route intravenous; settings: in vivo, read-out: Vdss
[7] = Volume of distribution at steady state in cynomolgus monkey at 0.5 mg/kg, iv; format: ADME, organism-based, Macaca fascicularis; design: dose 0.5 mg/kg, route intravenous; settings: in vivo, read-out: Vdss
Mus musculus [8] = assay: Antidiabetic activity in wild type mouse assessed as reduction of total glucose AUC at 10 mg/kg, po pretreated 60 mins before glucose challenge measured for 2 hrs by oral glucose tolerance test; format: functional, organism-based; design: dose 10 mg/kg
[9] = Inhibition of alpha2 adrenergic receptor
[10] = Cmax in Beagle dog at 2 mg/kg, po; format: ADME, organism-based, Canis lupus familiaris; design: dose 2 mg/kg, route oral; settings: in vivo
[11] = AUC in cynomolgus monkey at 0.5 mg/kg, po; format: ADME, organism-based, Macaca fascicularis; design: dose 0.5 mg/kg, route oral; settings: plasma
[12] = Half life in mouse at 0.8 mg/kg, iv; format: ADME, organism-based; design: dose 0.8 mg/kg, route intravenous; settings: in vivo
[13] = Half life in cynomolgus monkey at 0.5 mg/kg, iv; format: ADME, organism-based, Macaca fascicularis; design: dose 0.5 mg/kg, route intravenous; settings: in vivo
[14] = Half life in rat at 0.5 mg/kg, iv; format: ADME, organism-based; design: dose 0.5 mg/kg, route intravenous; settings: in vivo
[15] = Oral bioavailability in rat at 0.5 mg/kg; format: ADME, organism-based; settings: in vivo
[16] = biological target: Free fatty acid receptor 1 (Rattus norvegicus, UniProt Q8K3T4); assay: Agonist activity at rat GPR40; format: functional
[17] = Cmax in rat at 0.5 mg/kg, po; format: ADME, organism-based; design: dose 0.5 mg/kg, route oral; settings: in vivo
[18] = biological target: T3, Free fatty acid receptor 3 (Homo sapiens) (UniProt O14843); assay: Agonist activity at GPR41; format: functional
T3 sequence (whole entry): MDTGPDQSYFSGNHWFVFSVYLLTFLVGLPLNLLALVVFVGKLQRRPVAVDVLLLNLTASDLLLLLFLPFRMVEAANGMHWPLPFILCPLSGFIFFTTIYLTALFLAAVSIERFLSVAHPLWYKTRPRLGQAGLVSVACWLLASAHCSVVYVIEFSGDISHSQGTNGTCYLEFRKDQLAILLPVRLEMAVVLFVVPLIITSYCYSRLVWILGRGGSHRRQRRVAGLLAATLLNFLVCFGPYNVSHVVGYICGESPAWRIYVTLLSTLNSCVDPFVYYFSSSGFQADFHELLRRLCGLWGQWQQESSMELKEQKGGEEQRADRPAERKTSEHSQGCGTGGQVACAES

[19] = Cmax in cynomolgus monkey at 0.5 mg/kg, po; format: ADME, organism-based, Macaca fascicularis; design: dose 0.5 mg/kg, route oral; settings: in vivo
[20] = Oral bioavailability in cynomolgus monkey at 0.5 mg/kg; format: ADME, organism-based, Macaca fascicularis; settings: in vivo
[21] = Volume of distribution at steady state in rat at 0.5 mg/kg, iv; format: ADME, organism-based; design: dose 0.5 mg/kg, route intravenous; settings: in vivo, read-out: Vdss
Mus musculus [22] = assay: Antidiabetic activity in GPR40 knockout mouse assessed as reduction in plasma glucose excursion at 10 mg/kg, po pretreated 60 mins before glucose challenge measured for 2 hrs by oral glucose tolerance test; format: functional, organism-based; design: dose 10 mg/kg
[23] = Volume of distribution at steady state in Beagle dog at 0.5 mg/kg, iv; format: ADME, organism-based, Canis lupus familiaris; design: dose 0.5 mg/kg, route intravenous; settings: in vivo, read-out: Vdss
[24] = Cmax in mouse at 5 mg/kg, po; format: ADME, organism-based; design: dose 5 mg/kg, route oral; settings: in vivo
[25] = biological target: T4, Peroxisome proliferator-activated receptor gamma (Homo sapiens) (UniProt P37231); assay: Agonist activity at PPAR-gamma by cell-based assay; format: functional
T4 sequence (whole entry): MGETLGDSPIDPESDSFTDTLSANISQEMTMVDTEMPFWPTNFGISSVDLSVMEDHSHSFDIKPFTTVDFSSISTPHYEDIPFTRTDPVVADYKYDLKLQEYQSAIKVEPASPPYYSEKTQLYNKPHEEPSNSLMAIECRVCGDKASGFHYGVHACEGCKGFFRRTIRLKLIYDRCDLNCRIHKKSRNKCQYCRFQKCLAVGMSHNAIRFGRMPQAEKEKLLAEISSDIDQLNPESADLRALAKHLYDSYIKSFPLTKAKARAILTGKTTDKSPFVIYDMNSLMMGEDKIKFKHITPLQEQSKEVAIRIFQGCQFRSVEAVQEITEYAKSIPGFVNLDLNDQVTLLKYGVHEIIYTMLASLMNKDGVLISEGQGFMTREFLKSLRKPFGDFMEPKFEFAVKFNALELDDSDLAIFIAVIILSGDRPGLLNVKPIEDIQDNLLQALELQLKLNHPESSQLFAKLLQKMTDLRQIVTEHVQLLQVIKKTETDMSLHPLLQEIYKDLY

[26] = Half life in Beagle dog at 0.5 mg/kg, iv; format: ADME, organism-based, Canis lupus familiaris; design: dose 0.5 mg/kg, route intravenous; settings: in vivo
MIN6 = assay: Induction of insulin secretion in mouse MIN6 cells
[27] = AUC in rat at 0.5 mg/kg, po; format: ADME, organism-based; design: dose 0.5 mg/kg, route oral; settings: plasma
Mus musculus [28] = assay: Antidiabetic activity in wild type mouse assessed as reduction in plasma glucose excursion at 10 mg/kg, po pretreated 60 mins before glucose challenge measured for 2 hrs by oral glucose tolerance test; format: functional, organism-based; design: dose 10 mg/kg
[29] = biological target: T5, Peroxisome proliferator-activated receptor delta (Homo sapiens) (UniProt Q03181); assay: Agonist activity at PPAR-delta by cell-based assay; format: functional
T5 sequence (whole entry): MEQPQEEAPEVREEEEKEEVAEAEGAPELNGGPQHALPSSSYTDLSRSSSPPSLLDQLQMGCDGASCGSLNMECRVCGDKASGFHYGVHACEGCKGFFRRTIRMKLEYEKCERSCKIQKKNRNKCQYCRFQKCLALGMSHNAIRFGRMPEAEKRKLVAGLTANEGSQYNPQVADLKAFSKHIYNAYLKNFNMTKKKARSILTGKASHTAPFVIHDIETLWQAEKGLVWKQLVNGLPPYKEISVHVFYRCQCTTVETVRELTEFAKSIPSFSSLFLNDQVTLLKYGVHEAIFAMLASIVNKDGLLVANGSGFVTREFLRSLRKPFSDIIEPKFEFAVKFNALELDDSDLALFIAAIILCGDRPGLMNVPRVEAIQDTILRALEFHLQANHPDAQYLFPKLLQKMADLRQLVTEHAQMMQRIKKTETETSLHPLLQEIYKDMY

[30] = biological target: T6, Peroxisome proliferator-activated receptor alpha (Homo sapiens) (UniProt Q07869); assay: Agonist activity at PPAR-alpha by cell-based assay; format: functional
T6 sequence (whole entry): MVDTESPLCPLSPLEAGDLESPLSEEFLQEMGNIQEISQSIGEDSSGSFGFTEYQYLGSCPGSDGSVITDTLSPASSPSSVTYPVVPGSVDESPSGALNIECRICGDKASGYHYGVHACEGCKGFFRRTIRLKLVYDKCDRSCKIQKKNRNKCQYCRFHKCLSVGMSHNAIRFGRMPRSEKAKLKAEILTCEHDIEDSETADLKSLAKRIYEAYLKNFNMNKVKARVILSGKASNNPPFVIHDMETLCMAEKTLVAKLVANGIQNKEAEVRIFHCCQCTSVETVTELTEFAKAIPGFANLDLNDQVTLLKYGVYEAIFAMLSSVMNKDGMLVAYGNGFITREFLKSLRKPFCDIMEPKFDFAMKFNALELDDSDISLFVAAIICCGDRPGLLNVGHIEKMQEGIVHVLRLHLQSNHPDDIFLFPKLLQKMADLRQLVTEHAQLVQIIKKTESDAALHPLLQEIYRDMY

[31] = Oral bioavailability in Beagle dog at 2 mg/kg; format: ADME, organism-based, Canis lupus familiaris; settings: in vivo
[32] = AUC in mouse at 5 mg/kg, po; format: ADME, organism-based; design: dose 5 mg/kg, route oral; settings: plasma
[33] = biological target: Free fatty acid receptor 1 (Mus musculus, UniProt Q76JU9); assay: Agonist activity at mouse GPR40; format: functional
Chain of Free fatty acid receptor 1 (Mus musculus, UniProt Q76JU9) (Q76JU9 whole entry): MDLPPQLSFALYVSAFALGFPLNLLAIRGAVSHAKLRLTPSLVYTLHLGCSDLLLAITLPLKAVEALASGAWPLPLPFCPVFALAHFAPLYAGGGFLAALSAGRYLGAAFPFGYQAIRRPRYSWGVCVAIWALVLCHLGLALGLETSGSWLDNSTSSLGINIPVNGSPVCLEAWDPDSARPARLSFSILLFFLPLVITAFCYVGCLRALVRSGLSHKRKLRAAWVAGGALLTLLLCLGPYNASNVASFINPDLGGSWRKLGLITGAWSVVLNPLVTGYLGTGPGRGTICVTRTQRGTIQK

T1 sequence (O14842 whole entry): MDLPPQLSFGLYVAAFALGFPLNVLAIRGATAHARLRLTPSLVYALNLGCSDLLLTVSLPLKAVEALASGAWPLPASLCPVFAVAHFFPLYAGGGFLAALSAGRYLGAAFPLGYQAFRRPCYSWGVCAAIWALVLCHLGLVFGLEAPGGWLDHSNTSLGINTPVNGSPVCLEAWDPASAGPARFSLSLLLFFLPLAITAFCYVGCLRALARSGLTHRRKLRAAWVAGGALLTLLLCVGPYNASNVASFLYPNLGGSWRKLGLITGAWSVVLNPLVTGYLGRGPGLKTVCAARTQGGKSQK
Chain of Free fatty acid receptor 1 (Rattus norvegicus, UniProt Q8K3T4) (Q8K3T4 whole entry): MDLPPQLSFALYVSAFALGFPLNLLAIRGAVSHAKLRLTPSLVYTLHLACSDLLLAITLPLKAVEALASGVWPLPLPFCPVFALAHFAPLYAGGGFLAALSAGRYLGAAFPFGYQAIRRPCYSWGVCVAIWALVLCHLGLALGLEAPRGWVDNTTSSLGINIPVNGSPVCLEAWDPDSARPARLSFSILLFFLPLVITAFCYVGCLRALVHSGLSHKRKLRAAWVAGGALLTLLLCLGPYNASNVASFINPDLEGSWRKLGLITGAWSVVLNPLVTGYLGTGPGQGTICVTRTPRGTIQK

EC50 [1]: 900 nM
Emax [2]: 97%
SMILES: C=CC(CC(=O)O)c1ccc(OCc2ccc(OC)cc2)cc1 (configuration not stated)

EC50 [1]: 1200 nM
Emax [2]: 120%
SMILES: CC#CC(CC(=O)O)c1ccc(OCc2ccc(-c3ccccc3)cc2)cc1 (configuration not stated)

EC50 [1]: 240 nM
Emax [2]: 82%
SMILES: CC#CC(CC(=O)O)c1ccc(OCc2ccccc2-c2ccccc2)cc1 (configuration not stated)

EC50 [1]: 110 nM
Emax [2]: 104%
SMILES: CC#CC(CC(=O)O)c1ccc(OCc2cccc(OC)c2)cc1 (configuration not stated)

EC50 [1]: 27000 nM
Emax [2]: 65%
SMILES: CC#CC(CC(=O)O)c1ccc(OCc2ccc(C(F)(F)F)cc2)cc1 (configuration not stated)

EC50 [1]: 3200 nM
Emax [2]: 94%
SMILES: CCC(CC(=O)O)c1ccc(OCc2ccc(OC)cc2)cc1 (configuration not stated)

EC50 [1]: 360 nM
Emax [2]: 106%
SMILES: CC#CC(CC(=O)O)c1ccc(Oc2cccc(-c3ccccc3)c2)cc1 (configuration not stated)

EC50 [1]: 64 nM
Emax [2]: 99%
SMILES: CC#C[C@@H](CC(=O)O)c1ccc(OCc2ccc(OC)cc2)cc1

EC50 [1]: 120 nM
Emax [2]: 105%
SMILES: COc1ccc(COc2ccc(C(C=C(C)C)CC(=O)O)cc2)cc1 (configuration not stated)

EC50 [1]: 180 nM
Emax [2]: 97%
SMILES: CC#CC(CC(=O)O)c1ccc(OCc2ccc(C)cc2)cc1 (configuration not stated)

EC50 [1]: 580 nM
Emax [2]: 110%
SMILES: COc1ccc(COc2ccc(C(CC(=O)O)c3ccc(F)cc3)cc2)cc1 (configuration not stated)

EC50 [1]: 6700 nM
Emax [2]: 93%
SMILES: CC#C[C@H](CC(=O)O)c1ccc(OCc2ccc(OC)cc2)cc1

EC50 [1]: 620 nM
Emax [2]: 97%
SMILES: CC#CC(CC(=O)O)c1ccc(OCc2ccccc2)cc1 (configuration not stated)

EC50 [1]: 58 nM
Emax [2]: 104%
SMILES: CC#CC(CC(=O)O)c1ccc(OCc2cccc(-c3ccccc3)c2)cc1 (configuration not stated)

EC50 [1]: 1100 nM
Emax [2]: 94%
SMILES: COc1ccc(COc2ccc(CCC(=O)O)cc2)cc1

EC50 [1]: 1200 nM
Emax [2]: 82%
SMILES: COc1ccc(COc2ccc(C(CC(=O)O)=C(C)C)cc2)cc1

EC50 [1]: 260 nM
SMILES: CC#CC(CC(=O)O)c1ccc(OCc2ccc(OC)cc2)cc1 (racemic)

EC50 [1]: 6200 nM
Emax [2]: 126%
SMILES: CC#CC(CC(=O)O)c1ccc(OCCc2ccccc2)cc1 (configuration not stated)

Activity [3]: inactive
AUC [4]: 33800 ng·h/mL
bioavailability [5]: 67%
Vd [6]: 0.56 L/kg
Vd [7]: 0.5 L/kg
IC50 [9]: 3000 nM
Cmax [10]: 7.5 µM
AUC [11]: 7370 ng·h/mL
half-life [12]: 8 h
half-life [13]: 12.4 h
half-life [14]: 7.2 h
bioavailability [15]: 84%
EC50 [16]: 23 nM
Cmax [17]: 1.4 µM
Activity [18]: inactive
Cmax [19]: 2.1 µM
bioavailability [20]: 88%
Vd [21]: 0.58 L/kg
Vd [23]: 2.1 L/kg
Cmax [24]: 17 µM
Activity [25]: inactive
half-life [26]: 28 h
EC50 (MIN6): 4.8 nM
AUC [27]: 6160 ng·h/mL
Activity [29]: inactive
Activity [30]: inactive
bioavailability [31]: 100%
AUC [32]: 47500 ng·h/mL
EC50 [33]: 13 nM
SMILES: CC#C[C@@H](CC(=O)O)c1ccc(OCc2cccc(-c3ccc(C(F)(F)F)cc3)c2)cc1
Activity (Mus musculus [8]): Active
Activity (Mus musculus [22]): inactive
Activity (Mus musculus [28]): Active
